Hits are enriched below; roughly 1.2% of the tested compounds scored in any of these assays.
p-CIP stab down – p/CIP-EGFP fusion destabilizers, primary screen, fluorescence, F442A cells; Q05BA5; 16 h; decrease of EGFP signal, % at 10 µM; 0.01% of 290,000 active; AID 1984, 2009;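 active means EGFP signal decrease of at least 30% at 10 µM or well 3 SD below plate mean, unless failing retest; inactive means the rest, including hits failing retest or dose response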
Target sequence (Q05BA5 1-1403): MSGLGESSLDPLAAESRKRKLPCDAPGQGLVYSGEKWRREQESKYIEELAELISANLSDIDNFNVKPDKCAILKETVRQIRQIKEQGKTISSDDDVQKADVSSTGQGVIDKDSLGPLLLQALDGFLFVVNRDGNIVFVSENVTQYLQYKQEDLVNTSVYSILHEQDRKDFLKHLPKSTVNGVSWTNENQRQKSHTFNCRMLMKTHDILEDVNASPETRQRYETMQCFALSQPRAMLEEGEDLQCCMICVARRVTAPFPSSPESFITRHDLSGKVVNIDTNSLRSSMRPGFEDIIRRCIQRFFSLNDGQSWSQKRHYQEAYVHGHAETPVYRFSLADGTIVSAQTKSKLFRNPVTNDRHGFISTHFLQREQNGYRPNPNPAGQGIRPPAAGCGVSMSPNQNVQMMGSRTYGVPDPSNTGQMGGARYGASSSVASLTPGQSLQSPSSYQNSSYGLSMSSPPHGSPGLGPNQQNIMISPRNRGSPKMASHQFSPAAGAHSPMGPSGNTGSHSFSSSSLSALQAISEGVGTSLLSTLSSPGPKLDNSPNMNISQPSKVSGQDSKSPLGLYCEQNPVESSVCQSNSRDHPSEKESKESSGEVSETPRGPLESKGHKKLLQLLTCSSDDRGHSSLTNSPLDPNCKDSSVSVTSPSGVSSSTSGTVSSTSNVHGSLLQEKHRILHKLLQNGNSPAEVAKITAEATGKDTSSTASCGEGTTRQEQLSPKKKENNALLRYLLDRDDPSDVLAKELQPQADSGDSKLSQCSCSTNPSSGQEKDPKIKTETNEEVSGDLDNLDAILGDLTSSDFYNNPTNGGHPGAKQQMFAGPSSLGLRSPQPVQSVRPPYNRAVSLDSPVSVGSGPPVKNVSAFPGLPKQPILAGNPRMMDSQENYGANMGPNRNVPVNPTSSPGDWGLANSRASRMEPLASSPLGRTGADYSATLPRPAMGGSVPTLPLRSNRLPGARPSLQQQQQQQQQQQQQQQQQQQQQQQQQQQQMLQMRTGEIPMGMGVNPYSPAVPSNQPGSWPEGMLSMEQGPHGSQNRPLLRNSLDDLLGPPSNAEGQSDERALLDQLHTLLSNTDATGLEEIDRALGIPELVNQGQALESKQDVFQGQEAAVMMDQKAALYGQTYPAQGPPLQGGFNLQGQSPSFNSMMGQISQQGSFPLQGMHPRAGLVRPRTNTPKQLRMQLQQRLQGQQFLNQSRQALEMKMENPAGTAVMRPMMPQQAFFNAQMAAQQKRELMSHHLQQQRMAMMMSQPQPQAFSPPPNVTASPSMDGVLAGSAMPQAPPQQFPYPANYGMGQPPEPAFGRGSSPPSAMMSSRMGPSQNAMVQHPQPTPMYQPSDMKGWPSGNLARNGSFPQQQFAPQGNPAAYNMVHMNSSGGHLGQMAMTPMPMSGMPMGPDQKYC
Hep lipid drop – inhibitors of hepatocyte lipid droplet formation, primary screen, imaging, high-throughput imaging, BODIPY stain. 0.4% of 240,000 active. inhibition, % at 6.5 µM. AML12 mouse hepatocytes, oleate lipid droplets;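 active means lipid droplet intensity inhibited by at least 50%, with more than 500 cells counted; inconclusive means wells with under 300 cells, treated as cytotoxic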
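material = mouse AML12 hepatocyte cell line, fixed after treatment | also added = 100 µM oleic acid challenge | doses = compound at 6.5 µM only | schedule = overnight exposure | technique = Image-based BODIPY and DAPI two-channel analysis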
proCasp3 act – activators of human procaspase-3 D3A mutant, primary screen, biochemical, absorbance, PC-3 D3A mutant, single concentration; Caspase-3 (Homo sapiens), P42574; recombinant procaspase-3 D3A, Ac-DEVD-pNA absorbance 405 nm; activation, % at 8.5 µM; 0.11% of 330,000 active; AID 463141, 2010;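 active means activation above the mean of all tested compounds plus 3 SD, cut at about 21% in these data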
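assay system = Procaspase-3 D3A mutant | signal = absorbance at 405 nm, 0 and 120 min | times = 1 h preincubation plus 2 h reaction at 25 °C | repeats = single replicate | read-out = % activation between DMSO and enzyme-spiked controls | medium = Zinc-free HEPES saline buffer with Triton X-100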
Rce1 inhib – yeast Rce1p protease inhibitors, primary screen, biochemical, fluorescence, cell-free homogeneous. CAAX prenyl protease 2 (Saccharomyces cerevisiae (strain ATCC 204508 / S288c)), Q03530. yeast membranes, quenched prenylated peptide cleavage fluorescence. calls only. 0.27% of 290,000 active. AID 2563, 2010;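 active means fall in fluorescence gain of 50% or more versus controls, with final raw signal at or below 3038400; inconclusive means same 50% fall but final raw signal above 3038400; inactive means fall in fluorescence gain under 50%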
FXN GAA850 act – FXN promoter activators, primary screen, cell-based, luciferase luminescence, HEK293 lucGAA850 | HEK293 lucGAA850 FXN promoter luciferase reporter, 24 h; percent of 10 µM SAHA response | activation, % at 6 µM | 0.56% of 360,000 active | AID 540364, 2011;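 active means activation above the average of all compounds screened plus 3 SD, cutoff fixed separately per campaign, cut at about 7.5% in these data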
procasp7 counter – procaspase-7 activators, primary screen, counter-screen for procaspase-3 activator project, biochemical, absorbance, HTS, human | recombinant procaspase-7, Ac-DEVD-pNA absorbance 405 nm; D23A/D198A/D206A triple mutant, cannot self-cleave; scale: DMSO 0, 5 µM enzyme 100 | AID 463210, 2010 | 0.093% of 330,000 active | activation, % at 8.5 µM;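 active means percent activation above the screen-wide mean plus 3 SD, cut at about 25% in these data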
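Assay system – Uncleavable procaspase-7 mutant enzyme · Quantity – 2 µM procaspase-7 mutant as dispensed · Times – 1 h preincubation, 2 h reaction · Dosing – single nominal 8.5 µM compound dose, 0.8% DMSO final · Buffer or medium – Zinc-free 50 mM HEPES buffer, pH 7.4, with NaCl and Triton X-100 · Detection – Epi-absorbance of released pNA at 405 nm, two timepoints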
procasp7 triplic – procaspase-7 activators, counter-screen for procaspase-3 activator project, biochemical, absorbance, triplicate, human; AID 488941, 2010; shares compounds with proCasp3 act; recombinant procaspase-7, Ac-DEVD-pNA absorbance; asp23/198/206-to-Ala mutant, cannot self-cleave; activation, % at 8.5 µM; 210 tested, under 10 active;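 active means mean activation above a set limit taken from an earlier procaspase-7 screen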
proCasp3 confirm – activators of human procaspase-3 D3A mutant, confirmation, biochemical, absorbance, PC-3 D3A mutant, triplicate. shares compounds with proCasp3 act. recombinant PC-3 D3A, Ac-DEVD-pNA absorbance 405 nm; 100% is higher-enzyme control. activation, % at 8.5 µM. 10% of 210 active. AID 488954, 2010;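 active means mean activation above a set limit carried over from the earlier primary screen, cut at about 22% in these data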
Each line names hits and unclear results; the compound was inactive in the other large screens (follow-up assays come after a bar, where shown).

C/C(=C\c1ccccc1F)C(=O)c1c(C)cc(C)[nH]c1=O	none
COc1ccc2cc(/C(C)=N/NC(=O)c3cc(C)oc3C)ccc2c1	none (no result: p-CIP stab down, Hep lipid drop, proCasp3 act, Rce1 inhib, procasp7 counter)
Cc1ccc(/C=C/C(=O)N2CCN(S(=O)(=O)c3c(C)c(C)cc(C)c3C)CC2)o1	none
O=C(NCCCn1cccn1)C1CCC(=O)N(CCc2ccccc2)C1 (centres undefined)	none
Cc1ccc(F)cc1-c1cc2nc(NCCCN(C)C)n(C)c(=O)c2s1	none (no result: p-CIP stab down, Hep lipid drop, proCasp3 act, Rce1 inhib, procasp7 counter)
Cc1c(CC(=O)NCC(=O)N[C@H](Cc2ccccc2)C(=O)O)c(=O)oc2cc(O)ccc12	proCasp3 act 25, Rce1 inhib inconclusive (no result: Hep lipid drop) | procasp7 triplic inactive | proCasp3 confirm inactive
COCCNC(=O)C1(C)CCCN(C(=O)c2cccc(Cl)c2)C1 (centres undefined)	none (no result: p-CIP stab down, Hep lipid drop, proCasp3 act, Rce1 inhib, procasp7 counter)
O=C(Nc1ccccc1C(=O)O)c1ccc(Br)o1	none (no result: Hep lipid drop)
O=C(N/N=C/c1ccc(-c2ccccc2Cl)o1)c1ccccc1	proCasp3 act 25 | procasp7 triplic inactive | proCasp3 confirm inactive
CN(C)c1ccc(CC(=O)N2CCCCC2c2cc(C(=O)Nc3cccc4c3CCCC4)no2)cc1 (centres undefined)	none (no result: p-CIP stab down, Hep lipid drop, proCasp3 act, Rce1 inhib, procasp7 counter)
[O-][n+]1onc2c1C(N1CCOCC1)CCC2N1CCOCC1 (centres undefined)	proCasp3 act 68 | procasp7 triplic inactive | proCasp3 confirm inactive
Cc1cc2c3nonc3ccc2n1-c1ccccc1	proCasp3 act 25 (no result: Hep lipid drop) | procasp7 triplic inactive | proCasp3 confirm inactive
Cc1ccc2nc(CSc3nc(C)cc(C)c3C#N)[nH]c2c1	proCasp3 act 69 (no result: Hep lipid drop) | procasp7 triplic inactive | proCasp3 confirm inactive
Cc1cc(OC(=O)c2ccc(Cl)cc2Cl)c([N+](=O)[O-])c(=O)[nH]1	proCasp3 act 89 | procasp7 triplic inactive | proCasp3 confirm inactive
Cc1cccc(N2CCN(C(=O)c3c(C)nn(Cc4ccccc4Cl)c3C)CC2)c1C	proCasp3 act 55 | procasp7 triplic inactive | proCasp3 confirm inactive
N#Cc1cc(S(=O)(=O)c2ccc(Cl)cc2)c(N)[nH]c1=O	proCasp3 act 23 | procasp7 triplic inactive | proCasp3 confirm inactive
COC(=O)c1ccccc1NCc1cc(=O)oc2cc(O)c(O)cc12	proCasp3 act 53 | procasp7 triplic inactive | proCasp3 confirm 53
CCCc1cc(=O)oc2cc(OC(=O)CN3C(=O)NC4(CCCC4)C3=O)ccc12	proCasp3 act 26 (no result: p-CIP stab down, Hep lipid drop) | procasp7 triplic inactive | proCasp3 confirm inactive
COC(=O)C1=C(NC(=O)c2cccc(OC)c2)CCS1	proCasp3 act 29 (no result: Hep lipid drop) | procasp7 triplic inactive | proCasp3 confirm inactive
O=C(NCCc1ccccc1Cl)C1CC(=O)N(C2CCCCC2)C1 (centres undefined)	none (no result: Hep lipid drop)
CC1CCN(C2=C(NS(=O)(=O)c3ccccc3)C(=O)c3ccccc3C2=O)CC1	none
COc1ccc(-c2ccccc2)cc1NC(=O)C1(C)CCN1C(=O)C(C)C (centres undefined)	none (no result: p-CIP stab down, Hep lipid drop, proCasp3 act, Rce1 inhib, procasp7 counter)
COc1ccc(C(=O)C2CCN(C(=O)Nc3ccc(C)cc3)CC2)cc1	none
Cc1ccc2cc(C#N)c(NCCNC(=O)C3CC3)nc2c1C	proCasp3 act 23 (no result: Hep lipid drop) | procasp7 triplic inactive | proCasp3 confirm inactive
